# In ChEMBL document CHEMBL1137681, “Design, synthesis and characterization of N9/N7-substituted 6-aminopurines as VEGF-R and EGF-R inhibitors” (Eur J Med Chem, 2009):
# Active and inactive are the calls of the source. No cut-off for these calls is given here.
# Tests used:
# [1] = biological target: Vascular endothelial growth factor receptor 3 (Homo sapiens, UniProt P35916); test: Inhibition of VEGFR3 up to 100 uM
# Angiopoietin-1 receptor = Angiopoietin-1 receptor (Homo sapiens, UniProt Q02763); test: Inhibition of TIE2 up to 100 uM
# [2] = biological target: Receptor tyrosine-protein kinase erbB-2 (Homo sapiens, UniProt P04626); test: Inhibition of ERBB2 up to 100 uM
# Outline: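 Buffer: HEPES-NaOH pH 7.5, Mg2+/Mn2+, vanadate, DTT, PEG20000, 1% DMSO. Incubated 30 °C for 80 min, stopped with 2% H3PO4, washed, and scintillation-counted. IC50 from 10 concentrations in singlicate.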
# [3] = biological target: Proto-oncogene tyrosine-protein kinase Src (Homo sapiens, UniProt P12931); test: Inhibition of SRC up to 100 uM
# [4] = biological target: Calcium/calmodulin-dependent protein kinase kinase 1 (Homo sapiens) (UniProt Q8N5S9); test: Inhibition of human CAMKKalpha at 10 uM
# [5] = Inhibition of PKBbeta S474D mutant at 10 uM
# [6] = biological target: Serine/threonine-protein kinase 26 (Homo sapiens) (UniProt Q9P289); test: Inhibition of human MST4 at 10 uM
# [7] = biological target: Tyrosine-protein kinase CSK (Homo sapiens) (UniProt P41240); test: Inhibition of CSK at 10 uM
# [8] = biological target: Myosin light chain kinase, smooth muscle (Homo sapiens) (UniProt Q15746); test: Inhibition of smMLCK at 10 uM
# [9] = biological target: Cyclin-dependent kinase 2 (Homo sapiens) (UniProt P24941); test: Inhibition of CDK2/cyclin A at 10 uM
# [10] = biological target: Mitogen-activated protein kinase 8 (Homo sapiens) (UniProt P45983); test: Inhibition of JNK1alpha1 at 10 uM
# [11] = biological target: Serine/threonine-protein kinase PAK 5 (Homo sapiens) (UniProt Q9P286); test: Inhibition of human PAK5 at 10 uM
# [12] = Inhibition of PKA at 10 uM
# [13] = biological target: MAP kinase-interacting serine/threonine-protein kinase 2 (Homo sapiens) (UniProt Q9HBH9); test: Inhibition of MNK2alpha at 10 uM
# [14] = biological target: Serine/threonine-protein kinase pim-2 (Homo sapiens) (UniProt Q9P1W9); test: Inhibition of PIM2 at 10 uM
# Chain of Serine/threonine-protein kinase pim-2 (Homo sapiens) (Q9P1W9 whole entry, looked up): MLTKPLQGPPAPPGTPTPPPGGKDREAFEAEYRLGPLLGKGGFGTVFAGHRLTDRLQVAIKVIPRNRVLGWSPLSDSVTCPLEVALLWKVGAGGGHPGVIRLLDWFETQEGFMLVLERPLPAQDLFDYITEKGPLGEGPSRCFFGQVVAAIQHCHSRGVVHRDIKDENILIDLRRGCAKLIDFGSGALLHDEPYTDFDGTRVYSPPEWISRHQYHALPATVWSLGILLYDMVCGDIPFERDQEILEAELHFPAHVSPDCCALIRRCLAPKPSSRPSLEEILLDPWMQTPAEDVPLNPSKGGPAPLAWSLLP
# [15] = biological target: Tyrosine-protein kinase Yes (Homo sapiens) (UniProt P07947); test: Inhibition of human YES1 at 10 uM
# Chain of Tyrosine-protein kinase Yes (Homo sapiens) (P07947 2-543 limits assumed): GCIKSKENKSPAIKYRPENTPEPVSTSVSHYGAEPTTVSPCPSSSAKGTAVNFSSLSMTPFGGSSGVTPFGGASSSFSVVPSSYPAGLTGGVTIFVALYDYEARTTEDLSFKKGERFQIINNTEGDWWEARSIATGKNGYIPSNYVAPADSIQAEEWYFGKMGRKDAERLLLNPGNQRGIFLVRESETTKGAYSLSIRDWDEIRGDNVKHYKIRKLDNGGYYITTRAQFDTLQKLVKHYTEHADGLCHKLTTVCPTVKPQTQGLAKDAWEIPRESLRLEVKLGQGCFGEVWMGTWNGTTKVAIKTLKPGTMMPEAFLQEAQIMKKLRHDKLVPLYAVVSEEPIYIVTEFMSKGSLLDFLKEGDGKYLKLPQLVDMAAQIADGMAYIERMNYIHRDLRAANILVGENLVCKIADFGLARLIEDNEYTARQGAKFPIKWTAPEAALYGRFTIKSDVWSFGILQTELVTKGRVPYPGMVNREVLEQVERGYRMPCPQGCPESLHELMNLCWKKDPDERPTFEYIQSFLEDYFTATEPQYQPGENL
# [16] = biological target: Glycogen synthase kinase-3 beta (Homo sapiens) (UniProt P49841); test: Inhibition of GSK3-beta at 10 uM
# [17] = biological target: Mitogen-activated protein kinase 9 (Homo sapiens) (UniProt P45984); test: Inhibition of human JNK2 at 10 uM
# Aurora kinase B [18] = biological target: T1, Aurora kinase B (Homo sapiens, UniProt Q96GD4); test: Inhibition of Aurora B up to 100 uM
# T1 sequence (Q96GD4 whole entry): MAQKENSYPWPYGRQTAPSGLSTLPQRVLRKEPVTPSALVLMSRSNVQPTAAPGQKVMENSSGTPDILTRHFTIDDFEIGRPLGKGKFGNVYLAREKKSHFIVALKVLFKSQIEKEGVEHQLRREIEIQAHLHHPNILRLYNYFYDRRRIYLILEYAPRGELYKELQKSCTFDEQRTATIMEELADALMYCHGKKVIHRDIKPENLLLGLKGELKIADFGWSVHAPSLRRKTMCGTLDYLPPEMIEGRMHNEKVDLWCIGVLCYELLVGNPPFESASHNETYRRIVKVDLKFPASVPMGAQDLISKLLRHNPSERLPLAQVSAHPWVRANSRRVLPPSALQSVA
# Outline: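 Buffer was HEPES-NaOH pH 7.5 with MgCl2, MnCl2, vanadate, DTT, PEG20000 and 1% DMSO. Run 80 min at 30 °C, quenched with 2% H3PO4, NaCl-washed, then scintillation-counted. IC50 fitted from 10 concentrations tested once each.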
# [19] = biological target: Serine/threonine-protein kinase 3 (Homo sapiens) (UniProt Q13188); test: Inhibition of human MST2 at 10 uM
# [20] = biological target: Ribosomal protein S6 kinase alpha-1 (Rattus norvegicus) (UniProt Q63531); test: Inhibition of rat MAPKAP-K1a at 10 uM
# [21] = system: Serine/threonine-protein kinase B-raf (Homo sapiens), P15056 [V600E]; test: Inhibition of BRAF V600E mutant up to 100 uM
# [22] = biological target: Aurora kinase C (Homo sapiens) (UniProt Q9UQB9); test: Inhibition of human aurora C at 10 uM
# Chain of Aurora kinase C (Homo sapiens) (Q9UQB9 whole entry): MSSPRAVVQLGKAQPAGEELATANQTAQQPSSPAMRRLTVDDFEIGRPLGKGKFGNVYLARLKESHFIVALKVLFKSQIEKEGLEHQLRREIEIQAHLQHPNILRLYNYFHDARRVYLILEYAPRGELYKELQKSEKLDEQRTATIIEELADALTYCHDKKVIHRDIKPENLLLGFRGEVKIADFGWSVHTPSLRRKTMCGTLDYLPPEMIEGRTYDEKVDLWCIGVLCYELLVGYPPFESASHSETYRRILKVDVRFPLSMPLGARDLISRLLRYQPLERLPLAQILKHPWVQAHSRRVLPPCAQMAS
# [23] = biological target: Calcium/calmodulin-dependent protein kinase kinase 2 (Homo sapiens) (UniProt Q96RR4); test: Inhibition of human CAMKKbeta at 10 uM
# [24] = biological target: Serine/threonine-protein kinase BRSK2 (Homo sapiens) (UniProt Q8IWQ3); test: Inhibition of human BRSK2 at 10 uM
# [25] = system: Ribosomal protein S6 kinase beta-1 (Homo sapiens), P23443 [T412E]; test: Inhibition of S6K1 T412E mutant at 10 uM
# [26] = biological target: Serine/threonine-protein kinase pim-3 (Homo sapiens) (UniProt Q86V86); test: Inhibition of human PIM3 at 10 uM
# [27] = biological target: Calcium/calmodulin-dependent protein kinase type 1 (Homo sapiens) (UniProt Q14012); test: Inhibition of CAMK1 at 10 uM
# [28] = biological target: 3-phosphoinositide-dependent protein kinase 1 (PDPK1) (Homo sapiens) (UniProt O15530); test: Inhibition of PDK1 (delta 1-51) at 10 uM
# [29] = biological target: Dual specificity tyrosine-phosphorylation-regulated kinase 1A (Rattus norvegicus) (UniProt Q63470); test: Inhibition of rat DYRK1a at 10 uM
# Aurora kinase B [30] = biological target: T1, Aurora kinase B; test: Inhibition of Aurora B at 10 uM
# [31] = biological target: Dual specificity tyrosine-phosphorylation-regulated kinase 2 (Homo sapiens) (UniProt Q92630); test: Inhibition of human DYRK2 at 10 uM
# [32] = biological target: Mitogen-activated protein kinase 10 (Homo sapiens) (UniProt P53779); test: Inhibition of JNK3alpha1 at 10 uM
# Chain of Mitogen-activated protein kinase 10 (Homo sapiens) (P53779 whole entry): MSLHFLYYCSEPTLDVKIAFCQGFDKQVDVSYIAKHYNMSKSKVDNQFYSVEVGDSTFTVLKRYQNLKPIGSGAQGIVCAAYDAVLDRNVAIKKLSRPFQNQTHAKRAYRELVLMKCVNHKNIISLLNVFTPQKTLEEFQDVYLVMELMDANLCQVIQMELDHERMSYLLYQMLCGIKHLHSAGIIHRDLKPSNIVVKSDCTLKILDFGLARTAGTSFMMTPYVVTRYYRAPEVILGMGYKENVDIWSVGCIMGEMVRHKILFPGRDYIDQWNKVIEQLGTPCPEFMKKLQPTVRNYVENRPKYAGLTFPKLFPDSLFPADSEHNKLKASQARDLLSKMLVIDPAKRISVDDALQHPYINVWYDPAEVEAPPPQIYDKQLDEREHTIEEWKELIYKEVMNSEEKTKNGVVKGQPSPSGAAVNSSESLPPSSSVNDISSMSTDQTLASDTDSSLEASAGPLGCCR
# [33] = biological target: Proto-oncogene tyrosine-protein kinase LCK (Mus musculus) (UniProt P06240); test: Inhibition of mouse LCK at 10 uM
# [34] = biological target: Maternal embryonic leucine zipper kinase (Homo sapiens) (UniProt Q14680); test: Inhibition of human MELK at 10 uM
# [35] = biological target: Protein kinase C zeta type (Homo sapiens) (UniProt Q05513); test: Inhibition of human PKCzeta at 10 uM
# [36] = biological target: Inhibitor of nuclear factor kappa-B kinase subunit epsilon (Homo sapiens) (UniProt Q14164); test: Inhibition of human IKKe at 10 uM
# [37] = biological target: Mitogen-activated protein kinase 13 (Homo sapiens) (UniProt O15264); test: Inhibition of SAPK4 at 10 uM
# Chain of Mitogen-activated protein kinase 13 (Homo sapiens) (O15264 whole entry): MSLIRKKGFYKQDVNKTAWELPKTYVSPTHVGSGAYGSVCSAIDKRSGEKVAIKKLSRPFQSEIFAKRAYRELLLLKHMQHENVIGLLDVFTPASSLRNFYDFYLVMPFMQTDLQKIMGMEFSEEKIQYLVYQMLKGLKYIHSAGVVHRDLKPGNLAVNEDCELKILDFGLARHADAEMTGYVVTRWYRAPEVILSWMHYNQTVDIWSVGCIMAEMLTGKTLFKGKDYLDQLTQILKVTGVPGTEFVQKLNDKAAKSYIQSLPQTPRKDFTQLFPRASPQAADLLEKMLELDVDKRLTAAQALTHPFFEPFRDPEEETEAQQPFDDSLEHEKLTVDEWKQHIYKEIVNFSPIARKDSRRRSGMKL
# [38] = biological target: Serine/threonine-protein kinase D1 (Homo sapiens) (UniProt Q15139); test: Inhibition of human PKD1 at 10 uM
# [39] = biological target: Tyrosine-protein kinase SYK (Homo sapiens) (UniProt P43405); test: Inhibition of human SYK at 10 uM
# [40] = biological target: Serine/threonine-protein kinase PLK1 (Homo sapiens) (UniProt P53350); test: Inhibition of human okadaic acid sensitive PLK1 at 10 uM
# [41] = biological target: Mitogen-activated protein kinase 12 (Homo sapiens) (UniProt P53778); test: Inhibition of SAPK3 at 10 uM
# [42] = biological target: Insulin receptor-related protein (Homo sapiens) (UniProt P14616); test: Inhibition of IRR at 10 uM
# Chain of Insulin receptor-related protein (Homo sapiens) (P14616 27-742 limits assumed): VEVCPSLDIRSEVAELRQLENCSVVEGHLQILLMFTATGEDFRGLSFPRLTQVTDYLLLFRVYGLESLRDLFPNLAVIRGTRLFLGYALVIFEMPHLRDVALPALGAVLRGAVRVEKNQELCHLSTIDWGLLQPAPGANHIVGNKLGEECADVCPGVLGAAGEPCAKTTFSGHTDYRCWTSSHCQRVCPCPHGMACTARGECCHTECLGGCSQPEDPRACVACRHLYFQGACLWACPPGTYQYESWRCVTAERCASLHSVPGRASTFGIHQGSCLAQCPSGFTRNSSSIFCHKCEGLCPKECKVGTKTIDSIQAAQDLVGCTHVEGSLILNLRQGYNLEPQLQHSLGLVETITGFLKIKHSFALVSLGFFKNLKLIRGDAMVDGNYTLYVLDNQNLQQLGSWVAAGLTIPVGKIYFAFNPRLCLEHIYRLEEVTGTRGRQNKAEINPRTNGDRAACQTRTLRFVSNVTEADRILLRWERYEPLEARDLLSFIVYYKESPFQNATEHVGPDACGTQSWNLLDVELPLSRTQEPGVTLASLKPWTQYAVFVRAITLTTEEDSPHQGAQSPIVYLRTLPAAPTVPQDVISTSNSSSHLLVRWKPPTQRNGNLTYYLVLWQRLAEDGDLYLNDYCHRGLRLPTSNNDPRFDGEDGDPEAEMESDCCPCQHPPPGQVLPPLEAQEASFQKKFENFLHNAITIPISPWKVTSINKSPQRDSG
# Chain of Insulin receptor-related protein (Homo sapiens) (P14616 747-1297 limits assumed): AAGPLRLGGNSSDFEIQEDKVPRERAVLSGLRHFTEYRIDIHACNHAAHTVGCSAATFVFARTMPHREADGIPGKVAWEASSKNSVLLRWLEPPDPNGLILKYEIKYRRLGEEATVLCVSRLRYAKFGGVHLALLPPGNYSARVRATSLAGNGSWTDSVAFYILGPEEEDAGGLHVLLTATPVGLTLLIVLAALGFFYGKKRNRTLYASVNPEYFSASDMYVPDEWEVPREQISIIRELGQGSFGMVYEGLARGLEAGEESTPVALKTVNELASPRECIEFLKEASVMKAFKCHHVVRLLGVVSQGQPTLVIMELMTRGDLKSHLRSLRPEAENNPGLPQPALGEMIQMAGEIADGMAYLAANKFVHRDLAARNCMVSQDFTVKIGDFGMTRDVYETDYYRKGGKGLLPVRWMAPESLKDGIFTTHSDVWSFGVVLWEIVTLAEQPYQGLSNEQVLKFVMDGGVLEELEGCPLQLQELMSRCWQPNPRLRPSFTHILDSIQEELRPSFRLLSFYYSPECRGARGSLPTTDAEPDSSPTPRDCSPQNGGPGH
# [43] = biological target: Serine/threonine-protein kinase B-raf (Homo sapiens, UniProt P15056, V600E); test: Inhibition of BRAF V600E mutant
# Chain of Vascular endothelial growth factor receptor 3 (P35916 whole entry): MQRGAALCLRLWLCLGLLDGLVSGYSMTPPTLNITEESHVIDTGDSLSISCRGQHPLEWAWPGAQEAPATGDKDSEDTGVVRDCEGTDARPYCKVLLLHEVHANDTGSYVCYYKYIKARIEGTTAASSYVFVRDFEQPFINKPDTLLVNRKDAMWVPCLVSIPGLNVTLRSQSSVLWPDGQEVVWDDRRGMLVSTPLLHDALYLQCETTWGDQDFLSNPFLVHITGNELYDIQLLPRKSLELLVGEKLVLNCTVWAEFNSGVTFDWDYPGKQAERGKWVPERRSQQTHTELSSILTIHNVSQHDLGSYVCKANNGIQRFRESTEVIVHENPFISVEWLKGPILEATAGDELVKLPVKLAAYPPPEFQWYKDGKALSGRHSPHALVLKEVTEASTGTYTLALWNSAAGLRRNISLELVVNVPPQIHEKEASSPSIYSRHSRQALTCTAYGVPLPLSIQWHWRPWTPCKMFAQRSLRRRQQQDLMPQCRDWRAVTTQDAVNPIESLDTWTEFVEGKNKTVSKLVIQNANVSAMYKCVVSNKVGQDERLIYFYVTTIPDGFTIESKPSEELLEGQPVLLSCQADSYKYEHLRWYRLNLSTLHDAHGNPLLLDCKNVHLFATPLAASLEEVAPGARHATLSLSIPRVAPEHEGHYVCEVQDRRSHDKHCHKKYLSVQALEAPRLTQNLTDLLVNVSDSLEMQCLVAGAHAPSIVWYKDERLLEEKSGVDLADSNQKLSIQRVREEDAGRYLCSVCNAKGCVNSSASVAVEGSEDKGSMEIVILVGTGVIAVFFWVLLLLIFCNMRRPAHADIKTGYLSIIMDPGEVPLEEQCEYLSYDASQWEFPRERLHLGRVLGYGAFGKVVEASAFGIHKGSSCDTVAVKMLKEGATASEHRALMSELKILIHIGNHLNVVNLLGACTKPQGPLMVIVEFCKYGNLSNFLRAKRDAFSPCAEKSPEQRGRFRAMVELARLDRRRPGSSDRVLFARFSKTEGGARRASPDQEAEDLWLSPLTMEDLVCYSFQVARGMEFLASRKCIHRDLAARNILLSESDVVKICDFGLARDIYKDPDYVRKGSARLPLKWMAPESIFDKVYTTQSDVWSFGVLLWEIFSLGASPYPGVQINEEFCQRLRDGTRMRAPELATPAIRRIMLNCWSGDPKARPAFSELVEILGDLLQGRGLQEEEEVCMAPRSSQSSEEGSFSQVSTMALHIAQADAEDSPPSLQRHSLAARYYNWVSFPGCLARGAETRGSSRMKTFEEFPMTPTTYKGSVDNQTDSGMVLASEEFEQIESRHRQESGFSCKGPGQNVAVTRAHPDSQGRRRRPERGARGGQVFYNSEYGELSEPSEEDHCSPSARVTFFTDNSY
compound,measurement,setting,value
Nc1ncnc2ncn(CC(=O)c3ccccc3)c12,inhibition,[1],inactive
Nc1ncnc2c1ncn2CC(=O)c1ccccc1,inhibition,Angiopoietin-1 receptor,inactive
same,inhibition,[2],inactive
same,inhibition,[3],inactive
Nc1ncnc2ncn(CC(=O)c3c[nH]c4ccccc34)c12,inhibition,[4],inactive
same,inhibition,[5],inactive
same,inhibition,[6],inactive
same,inhibition,[7],inactive
same,inhibition,[8],inactive
same,inhibition,[9],inactive
same,inhibition,[10],inactive
same,inhibition,[11],inactive
same,inhibition,[12],inactive
same,inhibition,[13],inactive
same,inhibition,[14],inactive
same,inhibition,[15],inactive
same,inhibition,[16],inactive
same,inhibition,[17],inactive
same,inhibition,Aurora kinase B [18],inactive
same,inhibition,[19],inactive
same,inhibition,[20],inactive
same,inhibition,[21],inactive
same,inhibition,[22],inactive
same,inhibition,[23],inactive
same,inhibition,[24],inactive
same,inhibition,[25],inactive
same,inhibition,[26],inactive
same,inhibition,[27],inactive
same,inhibition,[28],inactive
same,inhibition,[29],inactive
same,inhibition,Aurora kinase B [30],inactive
same,inhibition,[31],inactive
same,inhibition,[32],inactive
same,inhibition,[33],inactive
same,inhibition,[34],inactive
same,inhibition,[35],inactive
same,inhibition,[36],inactive
same,inhibition,[37],inactive
same,inhibition,[38],inactive
same,inhibition,[39],inactive
same,inhibition,[40],inactive
same,inhibition,[41],inactive
Nc1ncnc2c1ncn2CC(=O)c1c[nH]c2ccccc12,inhibition,[42],51%
same,IC50,[43],82 µM
